From ChEMBL document CHEMBL1811902, “Thermodynamic and biological evaluation of a thrombin binding aptamer modified with several unlocked nucleic acid (UNA) monomers and a 2'-C-piperazino-UNA monomer” (Bioorg Med Chem, 2011)

Experiments:
[1] = Thermodynamic stability in pH 7.0 buffer containing 100 mM Kcl, 10 mM sodium cacodylate; type: physicochemical
In short: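 UV melting at 295 nm over 5–95 °C at 0.2 °C/min. Samples annealed 5 min at 80 °C, then slowly cooled. Nine strand concentrations spanning 10^-5–10^-6 M, set from absorbance above 80 °C. Heating and cooling profiles recorded. Thermodynamic parameters from non-linear fitting of melting curves with a unimolecular transition model.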

[2] = test system: Plasma; assay: Anticoagulant activity in human plasma assessed as time required for clot formation at 0.33 mM at 37 degC; type: functional
In short: (§1)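 Pooled citrate plasma from four healthy donors. Thrombin reagent pre-incubated with aptamer at 0.33 mM for 5 min, then mixed with an equal volume of plasma. Clotting time (thrombin time, seconds) read at 37 °C on an automated coagulation analyser. Antithrombin effect taken as the extra clotting time over a water-added reference.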

[3] = molecular target: Prothrombin (Homo sapiens, UniProt P00734); assay: Binding affinity to thrombin at 37 degC by isothermal titration calorimetry
In short: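 ITC at 37 °C. One 0.2 µL pre-injection, discarded, then 19 × 2 µL injections. Heat of dilution from aptamer-into-buffer injections subtracted.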

[4] = test system: Plasma; assay: Anticoagulant activity in human plasma assessed as time required for clot formation in presence of compound minus time required for clot formation in absence of compound at 0.33 mM at 37 degC; type: functional; in short: as §1

Row | SMILES | Tm [1] | Kd [3] | Time [2] | Time [4]
1 | Cc1cn([C@H]2C[C@H](OP(N)(=O)OC[C@@H]3C[C@@H](OP(N)(=O)OC[C@H]4O[C@@H](n5cnc6c(=O)[nH]c(N)nc65)C[C@@H]4OP(N)(=O)OC[C@H]4O[C@@H](n5cc(C)c(=O)[nH]c5=O)C[C@@H]4OP(N)(=O)OC[C@H]4O[C@@H](n5cnc6c(=O)[nH]c(N)nc65)C[C@@H]4OP(N)(=O)OC[C@H]4O[C@@H](n5cc(C)c(=O)[nH]c5=O)C[C@@H]4OP(N)(=O)OC[C@H]4O[C@@H](n5cnc6c(=O)[nH]c(N)nc65)C[C@@H]4OP(N)(=O)OC[C@H]4O[C@@H](n5cnc6c(=O)[nH]c(N)nc65)C[C@@H]4OP(N)(=O)OC[C@H]4O[C@@H](n5cc(C)c(=O)[nH]c5=O)C[C@@H]4OP(N)(=O)OC[C@H]4O[C@@H](n5cc(C)c(=O)[nH]c5=O)C[C@@H]4OP(N)(=O)OC[C@H]4O[C@@H](n5cnc6c(=O)[nH]c(N)nc65)C[C@@H]4OP(N)(=O)OC[C@H]4O[C@@H](n5cnc6c(=O)[nH]c(N)nc65)C[C@@H]4O)[C@H](n4cnc5c(=O)[nH]c(N)nc54)O3)[C@@H](COP(N)(=O)OC[C@@H](COP(N)(=O)O[C@H]3C[C@H](n4cnc5c(=O)[nH]c(N)nc54)O[C@@H]3COP(N)(=O)O[C@H]3C[C@H](n4cnc5c(=O)[nH]c(N)nc54)O[C@@H]3COC(=O)CCCC[C@@H]3SC[C@@H]4NC(=O)N[C@@H]43)O[C@H](CN3CCNCC3)n3ccc(=O)[nH]c3=O)O2)c(=O)[nH]c1=O (stereo not given in full) | 45.4 °C | 1600 nM | 21.3 s | 2.3 s
2 | Cc1cn([C@H]2C[C@H](OP(N)(=O)OC[C@H]3O[C@@H](n4cnc5c(=O)[nH]c(N)nc54)C[C@@H]3OP(N)(=O)OC[C@H]3O[C@@H](n4cnc5c(=O)[nH]c(N)nc54)C[C@@H]3O)[C@@H](COP(N)(=O)OC[C@@H](COP(N)(=O)O[C@H]3C[C@H](n4cnc5c(=O)[nH]c(N)nc54)O[C@@H]3COP(N)(=O)O[C@H]3C[C@H](n4cnc5c(=O)[nH]c(N)nc54)O[C@@H]3COP(N)(=O)O[C@H]3C[C@H](n4cc(C)c(=O)[nH]c4=O)O[C@@H]3COP(N)(=O)O[C@H]3C[C@H](n4cnc5c(=O)[nH]c(N)nc54)O[C@@H]3COP(N)(=O)O[C@H]3C[C@H](n4c(C)cc(=O)[nH]c4=O)O[C@@H]3COP(N)(=O)O[C@H]3C[C@H](n4cnc5c(=O)[nH]c(N)nc54)O[C@@H]3COP(N)(=O)O[C@@H]3C[C@@H](COP(N)(=O)O[C@H]4C[C@H](n5cc(C)c(=O)[nH]c5=O)O[C@@H]4COP(N)(=O)O[C@H]4C[C@H](n5cc(C)c(=O)[nH]c5=O)O[C@@H]4COP(N)(=O)O[C@H]4C[C@H](n5cnc6c(=O)[nH]c(N)nc65)O[C@@H]4COP(N)(=O)O[C@H]4C[C@H](n5cnc6c(=O)[nH]c(N)nc65)O[C@@H]4COC(=O)CCCC[C@@H]4SC[C@@H]5NC(=O)N[C@@H]54)O[C@H]3n3cnc4c(=O)[nH]c(N)nc43)O[C@H](CN3CCNCC3)n3ccc(=O)[nH]c3=O)O2)c(=O)[nH]c1=O (stereo not given in full) | 44.8 °C | 1000 nM | 22.5 s | 3.5 s
3 | Cc1cn([C@H]2C[C@H](OP(N)(=O)OC[C@@H]3C[C@@H](OP(N)(=O)OC[C@H]4O[C@@H](n5cnc6c(=O)[nH]c(N)nc65)C[C@@H]4OP(N)(=O)OC[C@H]4O[C@@H](n5cc(C)c(=O)[nH]c5=O)C[C@@H]4OP(N)(=O)OC[C@H]4O[C@@H](n5cnc6c(=O)[nH]c(N)nc65)C[C@@H]4OP(N)(=O)OC[C@H]4O[C@@H](n5cc(C)c(=O)[nH]c5=O)C[C@@H]4OP(N)(=O)OC[C@H]4O[C@@H](n5cnc6c(=O)[nH]c(N)nc65)C[C@@H]4OP(N)(=O)OC[C@H]4O[C@@H](n5cnc6c(=O)[nH]c(N)nc65)C[C@@H]4OP(N)(=O)OC[C@H]4O[C@@H](n5cc(C)c(=O)[nH]c5=O)C[C@@H]4OP(N)(=O)OC[C@H]4O[C@@H](n5cc(C)c(=O)[nH]c5=O)C[C@@H]4OP(N)(=O)OC[C@H]4O[C@@H](n5cnc6c(=O)[nH]c(N)nc65)C[C@@H]4OP(N)(=O)OC[C@H]4O[C@@H](n5cnc6c(=O)[nH]c(N)nc65)C[C@@H]4O)[C@H](n4cnc5c(=O)[nH]c(N)nc54)O3)[C@@H](COP(N)(=O)O[C@H]3C[C@H](n4cc(C)c(=O)[nH]c4=O)O[C@@H]3COP(N)(=O)O[C@H]3C[C@H](n4cnc5c(=O)[nH]c(N)nc54)O[C@@H]3COP(N)(=O)O[C@H]3C[C@H](n4cnc5c(=O)[nH]c(N)nc54)O[C@@H]3COC(=O)CCCC[C@@H]3SC[C@@H]4NC(=O)N[C@@H]43)O2)c(=O)[nH]c1=O (stereo not given in full) [THROMBIN BINDING APTAMER] | 42.2 °C | 47.6 nM | 32.6 s | 13.6 s

The next lines start with results.

Row | Tm [1] | Kd [3] | SMILES | Time [2] | Time [4]
4 | 48.1 °C | 300 nM | Cc1cn([C@H]2C[C@H](OP(N)(=O)OC[C@H]3O[C@@H](n4cnc5c(=O)[nH]c(N)nc54)C[C@@H]3OP(N)(=O)OC[C@H]3O[C@@H](n4cnc5c(=O)[nH]c(N)nc54)C[C@@H]3O)[C@@H](COP(N)(=O)OC[C@@H](COP(N)(=O)O[C@H]3C[C@H](n4cnc5c(=O)[nH]c(N)nc54)O[C@@H]3COP(N)(=O)O[C@H]3C[C@H](n4cnc5c(=O)[nH]c(N)nc54)O[C@@H]3COP(N)(=O)O[C@H]3C[C@H](n4cc(C)c(=O)[nH]c4=O)O[C@@H]3COP(N)(=O)O[C@H]3C[C@H](n4cnc5c(=O)[nH]c(N)nc54)O[C@@H]3COP(N)(=O)OC[C@@H](COP(N)(=O)O[C@H]3C[C@H](n4cnc5c(=O)[nH]c(N)nc54)O[C@@H]3COP(N)(=O)O[C@@H]3C[C@@H](COP(N)(=O)O[C@H]4C[C@H](n5cc(C)c(=O)[nH]c5=O)O[C@@H]4COP(N)(=O)O[C@H]4C[C@H](n5cc(C)c(=O)[nH]c5=O)O[C@@H]4COP(N)(=O)O[C@H]4C[C@H](n5cnc6c(=O)[nH]c(N)nc65)O[C@@H]4COP(N)(=O)O[C@H]4C[C@H](n5cnc6c(=O)[nH]c(N)nc65)O[C@@H]4COC(=O)CCCC[C@@H]4SC[C@@H]5NC(=O)N[C@@H]54)O[C@H]3n3cnc4c(=O)[nH]c(N)nc43)O[C@H](CO)n3ccc(=O)[nH]c3=O)O[C@H](CO)n3ccc(=O)[nH]c3=O)O2)c(=O)[nH]c1=O (stereo not given in full) | 28.7 s | 9.7 s
5 | 50.1 °C | 1300 nM | Cc1cn([C@H]2C[C@H](OP(N)(=O)OC[C@@H]3C[C@@H](OP(N)(=O)OC[C@H]4O[C@@H](n5cnc6c(=O)[nH]c(N)nc65)C[C@@H]4OP(N)(=O)OC[C@H](COP(N)(=O)OC[C@H]4O[C@@H](n5cnc6c(=O)[nH]c(N)nc65)C[C@@H]4OP(N)(=O)OC[C@H]4O[C@@H](n5cc(C)c(=O)[nH]c5=O)C[C@@H]4OP(N)(=O)OC[C@H]4O[C@@H](n5cnc6c(=O)[nH]c(N)nc65)C[C@@H]4OP(N)(=O)OC[C@H]4O[C@@H](n5cnc6c(=O)[nH]c(N)nc65)C[C@@H]4OP(N)(=O)OC[C@H]4O[C@@H](n5cc(C)c(=O)[nH]c5=O)C[C@@H]4OP(N)(=O)OC[C@H]4O[C@@H](n5cc(C)c(=O)[nH]c5=O)C[C@@H]4OP(N)(=O)OC[C@H]4O[C@@H](n5cnc6c(=O)[nH]c(N)nc65)C[C@@H]4OP(N)(=O)OC[C@H]4O[C@@H](n5cnc6c(=O)[nH]c(N)nc65)C[C@@H]4O)O[C@H](CO)n4ccc(=O)[nH]c4=O)[C@H](n4cnc5c(=O)[nH]c(N)nc54)O3)[C@@H](COP(N)(=O)OC[C@@H](COP(N)(=O)O[C@H]3C[C@H](n4cnc5c(=O)[nH]c(N)nc54)O[C@@H]3COP(N)(=O)O[C@H]3C[C@H](n4cnc5c(=O)[nH]c(N)nc54)O[C@@H]3COC(=O)CCCC[C@@H]3SC[C@@H]4NC(=O)N[C@@H]43)O[C@H](CO)n3ccc(=O)[nH]c3=O)O2)c(=O)[nH]c1=O (stereo not given in full) | 31.2 s | 12.2 s
